# Results as given in PubChem BioAssay AID493104 (Broad Institute, 2011).
# Test system: Vibrio harveyi BB721 quorum sensing luminescence, 9 h
# Assay: inhibitors of constitutive quorum-sensing luminescence in V. harveyi, dose response, counter-screen for AI-2 quorum sensing inhibitor project, strain BB721 constitutive-on, dry powder (AID 493104)
# Outline: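 Test system: V. harveyi BB721, constitutive-on quorum sensing strain | Input: Starting cell density OD600 0.0005 | Buffer or medium: AB (autoinducer bioassay) medium | Incubation: 9 h compound exposure at 30 °C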
row,SMILES,AC50 [µM]
1,C=Cn1c(C(=O)O)ccc1-c1ccc(CC)cc1,13.8
2,O=C1C=C/C(=C/Br)O1,6.43
3,COc1cc(NC(=O)CN2C(=O)NC(c3ccccc3)(c3ccccc3)C2=O)cc(OC)c1,0.919
4,Cc1cccc(NS(=O)(=O)c2ccc(Oc3ccccc3)cc2)n1,12.4
5,CCc1ccc(S(=O)(=O)Nc2ccc(Br)cn2)cc1,11.9
